In ChEMBL document CHEMBL1649165, “Activity profile in vitro of micafungin against Spanish clinical isolates of common and emerging species of yeasts and molds” (2009):
Values after ≈ are worked out from the molar mass of the structure shown. *1 amine or outer side, *2 acyl side, *3 side chain or, on linkers, in order; H or OH if unused. Where a SMILES comes first, the peptide text is derived from it. Bridges are numbered along the chain shown (N, C = ends). [ ]: non-standard residue; d: D form. The star is where a group is joined. hTyr(3S-OH,4S-OH,3'-OSO3H) = N[C@H](C(=O)O)[C@H](O)[C@@H](O)c1ccc(O)c(OS(=O)(=O)O)c1; Orn(4R-OH,5R-OH) = O=C([C@H](C[C@@H](O)[C@@H](O)N[*:3])N[*:1])[*:2]; Pro(3S-OH,4S-Me) = C[C@H]1CN[C@H](C(=O)O)[C@H]1O; X1 = CCCCCOc1ccc(-c2cc(-c3ccc(C(=O)*)cc3)no2)cc1; Gln(3R-OH) = NC(=O)C[C@@H](O)[C@H](N)C(=O)O; Hyp = O=C(O)[C@@H]1C[C@@H](O)CN1

What was measured:
Type in all cases: functional
Candida tropicalis = test: Antimicrobial activity against Candida tropicalis by broth microdilution method
Outline: (§1)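 Clinical isolates from human patients, tested by broth microdilution using the AFST-EUCAST reference procedure for fermentative yeasts. The MIC was read per that reference method.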

[1] = tested on: Meyerozyma guilliermondii; test: Antimicrobial activity against Candida guilliermondii by broth microdilution method; outline: as §1
Clavispora lusitaniae = test: Antimicrobial activity against Candida lusitaniae by broth microdilution method; outline: as §1
Kluyveromyces marxianus = test: Antimicrobial activity against Candida kefyr by broth microdilution method; outline: as §1
Diutina rugosa = test: Antimicrobial activity against Candida rugosa by broth microdilution method; outline: as §1
Torulaspora delbrueckii = test: Antimicrobial activity against Candida coliculosa by broth microdilution method; outline: as §1
[Candida] intermedia = Antimicrobial activity against Candida intermedia by broth microdilution method; conditions: Sungouiella intermedia; outline: as §1
Candida orthopsilosis = test: Antimicrobial activity against Candida orthopsilosis by broth microdilution method; conditions: Lodderomyces orthopsilosis; outline: as §1
[2] = tested on: Kazachstania pintolopesii; test: Antimicrobial activity against Candida pintolopesii by broth microdilution method; conditions: Arxiozyma pintolopesii; outline: as §1
[3] = tested on: Cryptococcus deneoformans; test: Antimicrobial activity against Cryptococcus neoformans var. neoformans by broth microdilution method
Outline: (§2)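 Clinical isolates of nonfermentative yeasts, tested by broth microdilution following EUCAST recommendations. The only change from that method was a minor modification to improve growth.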

Rhodotorula mucilaginosa = test: Antimicrobial activity against Rhodotorula mucilaginosa by broth microdilution method
Outline: (§3)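 Nonfermentative yeast clinical isolates (Rhodotorula, Trichosporon) tested by broth microdilution. The EUCAST yeast recommendations were followed strictly, with one minor modification to improve growth. MIC was read as the endpoint.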

Trichosporon inkin = test: Antimicrobial activity against Trichosporon inkin by broth microdilution method; outline: as §3
Naganishia albida = test: Antimicrobial activity against Cryptococcus albidus by broth microdilution method; outline: as §2
Ustilago = test: Antimicrobial activity against Ustilago spp by broth microdilution method
Rhodotorula glutinis = test: Antimicrobial activity against Rhodotorula glutinis by broth microdilution method; outline: as §3
Trichosporon domesticum = test: Antimicrobial activity against Trichosporon mycotoxinivorans by broth microdilution method; conditions: Apiotrichum domesticum
Outline: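 Spanish human clinical isolates were tested as nonfermentative yeasts by broth microdilution. The method strictly followed the EUCAST recommendations, with a minor modification to improve growth, and the read-out was the MIC.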

Aspergillus terreus = test: Antimicrobial activity against Aspergillus terreus by broth microdilution method
Outline: (§4)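 Clinical mould isolates, tested by broth microdilution using the AFST-EUCAST reference method for filamentous fungi. For echinocandins, the endpoint was the minimum effective concentration: the lowest drug concentration giving aberrant hyphal growth, read with an inverted microscope.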

Aspergillus flavus = test: Antimicrobial activity against Aspergillus flavus by broth microdilution method; outline: as §4
Aspergillus nidulans = test: Antimicrobial activity against Aspergillus nidulans by broth microdilution method; outline: as §4
Aspergillus ochraceus = test: Antimicrobial activity against Aspergillus ochraceus by broth microdilution method; outline: as §4
Aspergillus ustus = test: Antimicrobial activity against Aspergillus ustus by broth microdilution method; outline: as §4
Fennellia nivea = test: Antimicrobial activity against Aspergillus niveus by broth microdilution method; outline: as §4
Aspergillus glaucus = test: Antimicrobial activity against Aspergillus glaucus by broth microdilution method; outline: as §4
Penicillium = test: Antimicrobial activity against Penicillium spp. by broth microdilution method
Outline: (§5)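 Filamentous fungus clinical isolates tested by the AFST-EUCAST reference broth microdilution method for moulds. For echinocandins, the endpoint was the minimum effective concentration: the lowest drug concentration giving aberrant hyphal growth, read with an inverted microscope.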

Fusarium solani = test: Antimicrobial activity against Fusarium solani by broth microdilution method; outline: as §5
Fusarium proliferatum = test: Antimicrobial activity against Fusarium proliferatum by broth microdilution method; outline: as §4
Fusarium oxysporum = test: Antimicrobial activity against Fusarium oxysporum by broth microdilution method; outline: as §4
Fusarium verticillioides = test: Antimicrobial activity against Fusarium verticillioides by broth microdilution method; outline: as §5
Acremonium sp. = test: Antimicrobial activity against Acremonium sp.by broth microdilution method; outline: as §4
[4] = tested on: Scopulariopsis brevicaulis; test: Antimicrobial activity against Scopulariopsis brevicaulis by broth microdilution method; outline: as §5
Phialemonium curvatum = test: Antimicrobial activity against Phialemonium curvatum by broth microdilution method; conditions: Thyridium curvatum; outline: as §5
Fusarium equiseti = test: Antimicrobial activity against Fusarium equiseti by broth microdilution method; outline: as §4
Fusarium reticulatum = test: Antimicrobial activity against Fusarium reticulatum by broth microdilution method; outline: as §5
Coprinellus domesticus = test: Antimicrobial activity against Hormographiella verticillata by broth microdilution method; outline: as §5
Scedosporium apiospermum = test: Antimicrobial activity against Scedosporium apiospermum by broth microdilution method; outline: as §5
Lewia infectoria = test: Antimicrobial activity against Alternaria infectoria by broth microdilution method; outline: as §4
Exophiala dermatitidis = test: Antimicrobial activity against Exophiala dermatitidis by broth microdilution method
Aureobasidium pullulans = test: Antimicrobial activity against Aureobasidium pullulans by broth microdilution method
Hortaea werneckii = test: Antimicrobial activity against Hortaea werneckii by broth microdilution method
Scytalidium hyalinum = test: Antimicrobial activity against Scytalidium hyalinum by broth microdilution method; conditions: Neoscytalidium hyalinum; outline: as §5
Lecythophora hoffmannii = test: Antimicrobial activity against Lecythophora hoffmannii by broth microdilution method; conditions: Coniochaeta hoffmannii; outline: as §5
Rhizopus arrhizus = test: Antimicrobial activity against Rhizopus oryzae by broth microdilution method; outline: as §5
Mucor = test: Antimicrobial activity against Mucor spp.by broth microdilution method; outline: as §5
[5] = tested on: Cunninghamella bertholletiae; test: Antimicrobial activity against Cunninghamella bertholletiae by broth microdilution method; outline: as §4

Compound: CCCCCOc1ccc(-c2cc(-c3ccc(C(=O)N[C@H]4C[C@@H](O)[C@@H](O)NC(=O)[C@@H]5[C@@H](O)[C@@H](C)CN5C(=O)[C@H]([C@H](O)CC(N)=O)NC(=O)[C@H]([C@H](O)[C@@H](O)c5ccc(O)c(OS(=O)(=O)O)c5)NC(=O)[C@@H]5C[C@@H](O)CN5C(=O)[C@H]([C@@H](C)O)NC4=O)cc3)no2)cc1 [MICAFUNGIN] (X1-[Orn(4R-OH,5R-OH)]T[Hyp][hTyr(3S-OH,4S-OH,3'-OSO3H)][Gln(3R-OH)][Pro(3S-OH,4S-Me)]; lactam 1-C)
- MIC50 (Candida tropicalis): 0.03 µg/mL (≈ 0.0236 µM)
- MIC90 (Candida tropicalis): 0.03 µg/mL (≈ 0.0236 µM)
- MIC50 [1]: 0.12 µg/mL (≈ 0.0945 µM)
- MIC90 [1]: 1 µg/mL (≈ 0.787 µM)
- MIC50 (Clavispora lusitaniae): 0.03 µg/mL (≈ 0.0236 µM)
- MIC90 (Clavispora lusitaniae): 0.03 µg/mL (≈ 0.0236 µM)
- MIC50 (Kluyveromyces marxianus): 0.03 µg/mL (≈ 0.0236 µM)
- MIC90 (Kluyveromyces marxianus): 0.03 µg/mL (≈ 0.0236 µM)
- MIC50 (Diutina rugosa): 0.03 µg/mL (≈ 0.0236 µM)
- MIC90 (Diutina rugosa): 0.12 µg/mL (≈ 0.0945 µM)
- MIC50 (Torulaspora delbrueckii): 0.03 µg/mL (≈ 0.0236 µM)
- MIC90 (Torulaspora delbrueckii): 0.12 µg/mL (≈ 0.0945 µM)
- MIC50 ([Candida] intermedia): 0.03 µg/mL (≈ 0.0236 µM)
- MIC90 ([Candida] intermedia): 0.12 µg/mL (≈ 0.0945 µM)
- MIC50 (Candida orthopsilosis): 0.03 µg/mL (≈ 0.0236 µM)
- MIC90 (Candida orthopsilosis): 0.12 µg/mL (≈ 0.0945 µM)
- MIC50 [2]: 0.03 µg/mL (≈ 0.0236 µM)
- MIC90 [2]: 0.12 µg/mL (≈ 0.0945 µM)
- MIC50 [3]: > 16 µg/mL
- MIC90 [3]: > 16 µg/mL
- MIC50 (Rhodotorula mucilaginosa): > 16 µg/mL
- MIC90 (Rhodotorula mucilaginosa): > 16 µg/mL
- MIC50 (Trichosporon inkin): > 16 µg/mL
- MIC90 (Trichosporon inkin): > 16 µg/mL
- MIC50 (Naganishia albida): > 16 µg/mL
- MIC90 (Naganishia albida): > 16 µg/mL
- MIC50 (Ustilago): > 16 µg/mL
- MIC90 (Ustilago): > 16 µg/mL
- MIC50 (Rhodotorula glutinis): > 16 µg/mL
- MIC90 (Rhodotorula glutinis): > 16 µg/mL
- MIC50 (Trichosporon domesticum): > 16 µg/mL
- MIC90 (Trichosporon domesticum): > 16 µg/mL
- MIC50 (Aspergillus terreus): 0.03 µg/mL (≈ 0.0236 µM)
- MIC90 (Aspergillus terreus): 0.03 µg/mL (≈ 0.0236 µM)
- MIC50 (Aspergillus flavus): > 16 µg/mL
- MIC90 (Aspergillus flavus): > 16 µg/mL
- MIC50 (Aspergillus nidulans): 0.03 µg/mL (≈ 0.0236 µM)
- MIC90 (Aspergillus nidulans): > 16 µg/mL
- MIC50 (Aspergillus ochraceus): 0.06 µg/mL (≈ 0.0472 µM)
- MIC90 (Aspergillus ochraceus): 0.25 µg/mL (≈ 0.197 µM)
- MIC50 (Aspergillus ustus): 0.06 µg/mL (≈ 0.0472 µM)
- MIC90 (Aspergillus ustus): 0.25 µg/mL (≈ 0.197 µM)
- MIC50 (Fennellia nivea): 0.06 µg/mL (≈ 0.0472 µM)
- MIC90 (Fennellia nivea): 0.25 µg/mL (≈ 0.197 µM)
- MIC50 (Aspergillus glaucus): 0.06 µg/mL (≈ 0.0472 µM)
- MIC90 (Aspergillus glaucus): 0.25 µg/mL (≈ 0.197 µM)
- MIC50 (Penicillium): 0.03 µg/mL (≈ 0.0236 µM)
- MIC90 (Penicillium): 0.06 µg/mL (≈ 0.0472 µM)
- MIC50 (Fusarium solani): > 16 µg/mL
- MIC90 (Fusarium solani): > 16 µg/mL
- MIC50 (Fusarium proliferatum): > 16 µg/mL
- MIC90 (Fusarium proliferatum): > 16 µg/mL
- MIC50 (Fusarium oxysporum): > 16 µg/mL
- MIC90 (Fusarium oxysporum): > 16 µg/mL
- MIC50 (Fusarium verticillioides): > 16 µg/mL
- MIC90 (Fusarium verticillioides): > 16 µg/mL
- MIC50 (Acremonium sp.): 0.12 µg/mL (≈ 0.0945 µM)
- MIC90 (Acremonium sp.): 0.25 µg/mL (≈ 0.197 µM)
- MIC50 [4]: > 16 µg/mL
- MIC90 [4]: > 16 µg/mL
- MIC50 (Phialemonium curvatum): > 16 µg/mL
- MIC90 (Phialemonium curvatum): > 16 µg/mL
- MIC50 (Fusarium equiseti): > 16 µg/mL
- MIC90 (Fusarium equiseti): > 16 µg/mL
- MIC50 (Fusarium reticulatum): > 16 µg/mL
- MIC90 (Fusarium reticulatum): > 16 µg/mL
- MIC50 (Coprinellus domesticus): > 16 µg/mL
- MIC90 (Coprinellus domesticus): > 16 µg/mL
- MIC50 (Scedosporium apiospermum): 0.03 µg/mL (≈ 0.0236 µM)
- MIC90 (Scedosporium apiospermum): > 16 µg/mL
- MIC50 (Lewia infectoria): > 16 µg/mL
- MIC90 (Lewia infectoria): > 16 µg/mL
- MIC50 (Exophiala dermatitidis): 0.03 µg/mL (≈ 0.0236 µM)
- MIC90 (Exophiala dermatitidis): 0.06 µg/mL (≈ 0.0472 µM)
- MIC50 (Aureobasidium pullulans): 0.03 µg/mL (≈ 0.0236 µM)
- MIC90 (Aureobasidium pullulans): 0.06 µg/mL (≈ 0.0472 µM)
- MIC50 (Hortaea werneckii): 0.03 µg/mL (≈ 0.0236 µM)
- MIC90 (Hortaea werneckii): 0.06 µg/mL (≈ 0.0472 µM)
- MIC50 (Scytalidium hyalinum): 0.03 µg/mL (≈ 0.0236 µM)
- MIC90 (Scytalidium hyalinum): 0.06 µg/mL (≈ 0.0472 µM)
- MIC50 (Lecythophora hoffmannii): 0.03 µg/mL (≈ 0.0236 µM)
- MIC90 (Lecythophora hoffmannii): 0.06 µg/mL (≈ 0.0472 µM)
- MIC50 (Rhizopus arrhizus): > 16 µg/mL
- MIC90 (Rhizopus arrhizus): > 16 µg/mL
- MIC50 (Mucor): > 16 µg/mL
- MIC90 (Mucor): > 16 µg/mL
- MIC50 [5]: > 16 µg/mL
- MIC90 [5]: > 16 µg/mL
